# Assay outcomes (PubChem)
# Most compounds without a hit are left out; they make up all but 3.7% or so of the library.
# m-calpain inh: inhibitors of pig calpain II; purified calpain II, fluorogenic peptide substrate, 30 min; inhibition, % at 16 µM; hit rate 0.37% among 220,000; AID 1236;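 active means inhibition above about 50%, limit read from the data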
# MDM2 E3 inh: Mdm2 E3 ligase (human) inhibition; hit rate 0.11% among 210,000; cell-based MDM2 ubiquitination luciferase reporter, 2 h; 0 = plate control, 100 = twice control, blank-subtracted; AID 1230; Q00987; signal enhancement, % at 5 µM;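 active means signal enhancement of 30% or more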;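 further: luminescence tracks abundance of the self-degrading MDM2-luciferase fusion protein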
#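 Material: stable MDM2–luciferase fusion reporter cells / Quantity: 2000 cells/well / Dosing: single 5 µM compound dose, 0.2% final DMSO / Buffer or medium: DMEM / Schedule: 4 h cell settling then 2 h compound exposure, 37 °C / Detection: luminescence with SteadyLite reagent, 15 min at room temperature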
# Cl transport mod: modulators of human KCC2 chloride dependent transport | AID 1456 | B-score of Tl+ flux slope (higher = more flux/activation; lower = inhibition) at 10 µM | Q9H2X9 | KCC2 cells, thallium flux FluoZin-2 fluorescence | hit rate 2.2% among 190,000;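 active means thallium flux slope and its plate-corrected score both differing from the plate sample mean at a set confidence after two filtering rounds, in either direction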;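 further: slope of fluorescence scaled to starting intensity during 10 to 20 s after thallium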
# Target sequence (Q9H2X9 whole entry, looked up): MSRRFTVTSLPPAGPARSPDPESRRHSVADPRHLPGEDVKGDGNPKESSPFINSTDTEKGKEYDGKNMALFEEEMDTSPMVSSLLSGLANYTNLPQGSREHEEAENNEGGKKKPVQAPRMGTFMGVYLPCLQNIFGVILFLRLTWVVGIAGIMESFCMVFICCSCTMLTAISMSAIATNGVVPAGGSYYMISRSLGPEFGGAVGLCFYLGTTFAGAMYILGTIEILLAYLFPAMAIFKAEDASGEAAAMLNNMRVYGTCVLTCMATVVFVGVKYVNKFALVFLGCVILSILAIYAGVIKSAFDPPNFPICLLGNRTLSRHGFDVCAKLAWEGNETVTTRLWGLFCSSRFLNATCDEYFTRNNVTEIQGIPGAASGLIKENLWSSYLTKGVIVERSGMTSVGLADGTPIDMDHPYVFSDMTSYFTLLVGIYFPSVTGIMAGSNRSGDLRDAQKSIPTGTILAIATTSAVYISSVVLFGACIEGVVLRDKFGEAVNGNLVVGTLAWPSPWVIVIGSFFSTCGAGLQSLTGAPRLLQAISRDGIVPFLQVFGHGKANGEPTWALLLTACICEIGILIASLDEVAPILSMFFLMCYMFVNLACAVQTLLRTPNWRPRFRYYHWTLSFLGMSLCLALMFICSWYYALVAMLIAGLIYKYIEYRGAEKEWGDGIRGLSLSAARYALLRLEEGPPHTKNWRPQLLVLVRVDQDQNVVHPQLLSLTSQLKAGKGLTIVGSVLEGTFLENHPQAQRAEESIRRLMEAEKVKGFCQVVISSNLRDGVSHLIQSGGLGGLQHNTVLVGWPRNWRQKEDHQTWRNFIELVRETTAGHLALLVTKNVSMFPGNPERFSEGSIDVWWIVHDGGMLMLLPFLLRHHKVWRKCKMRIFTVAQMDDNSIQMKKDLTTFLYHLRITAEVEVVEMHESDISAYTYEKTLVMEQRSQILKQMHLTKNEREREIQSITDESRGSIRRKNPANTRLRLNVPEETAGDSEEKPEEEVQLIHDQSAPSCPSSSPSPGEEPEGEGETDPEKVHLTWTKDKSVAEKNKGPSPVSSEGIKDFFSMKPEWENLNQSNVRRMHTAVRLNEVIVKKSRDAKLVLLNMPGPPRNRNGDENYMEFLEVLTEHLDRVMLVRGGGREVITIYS
# ROMK primary: modulates human ROMK potassium channel activity; P48048; Tet-inducible ROMK, thallium flux fluorescence; actives lie on both sides; B-score at 10 µM; hit rate 2% among 130,000; AID 1918;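 active means signal ratio slope over the read window, or its plate-corrected B-score, at least 3 SD from the plate mean, either direction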;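 further: B-score of the F/F0 ratio slope over 7 to 12 s after thallium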
# Arbovirus anti: blocks arbovirus infection; inhibition, % at 10 µM; hit rate 0.37% among 200,000; arbovirus infection cell-based antiviral screen; in the data active means inhibition above about 30%
# PKD1 kinase inh: inhibitors of human PKD1 kinase; PKD1 kinase fluorescence polarization assay; inhibition, % (concentration not given with the values); hit rate 0.056% among 200,000; AID 797; in the data active means inhibition above about 50%
# KCC2 sec1: confirmation of human KCC2 transport modulators | shares compounds with Cl transport mod | HEK293-KCC2, thallium flux, FluoZin2 fluorescence; hits give high values | normalised thallium flux (F/F0 slope) at 10 µM | hit rate 15% among 3,700;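 active means thallium flux slope above the same plate's solvent-only control mean plus 3 SD; inconclusive means the two replicate wells disagree; inactive means no significant difference from solvent-only control wells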
# KCC2 bumet counter: thallium flux persisting under bumetanide in KCC2 cells, counter-screen secondary assay. shares compounds with Cl transport mod. HEK293-KCC2 + bumetanide/ouabain, thallium flux FluoZin2; hits give high values. normalized thallium flux at 10 µM. hit rate 49% among 3,700;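 active means thallium entry rate above the same plate's blocked-transporter control wells by more than 3 SD; inconclusive means the two repeat wells disagree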;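 further: raw slope of fluorescence over initial fluorescence between 10 and 20 s after thallium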
# KCC2 sec2: KCC2 (human) modulation, second secondary assay; HEK293-KCC2, thallium flux FluoZin2 fluorescence; actives lie on both sides; F/F0 rise rate, 10–20 s post-thallium; AID 1715; shares compounds with Cl transport mod; normalized thallium flux at 10 µM; hit rate 23% among 3,700;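 active means thallium flux slope more than 3 SD above or below the plate's solvent-only control mean, mostly below; inconclusive means the two repeat wells disagreed; inactive means no significant shift from solvent-only controls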;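 further: raw slope with 0.1% DMSO as baseline and bumetanide as block control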
# HEK counter1: acts in parental HEK cells, KCC2 counter-screen; thallium flux rate (normalised fluorescence) at 10 µM; hit rate 46% among 3,700; AID 1716; HEK293 parental cells, thallium flux FluoZin2, ouabain; baseline-ratio fluorescence slope, 10–20 s after thallium; shares compounds with Cl transport mod;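 active means thallium flux rate significantly above the same plate's solvent-only control wells, beyond their mean plus 3 SD; inconclusive means the two replicate wells gave conflicting results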
# KCC2 ouabain: confirmation of human KCC2 modulators with ouabain. shares compounds with Cl transport mod. HEK293-KCC2, thallium flux FluoZin2 fluorescence; bidirectional: low = inhibitor, high = activator. raw Tl+ flux slope (below DMSO = inhibition, above = activation) at 10 µM. hit rate 48% among 3,700. AID 1717;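 active means thallium flux slope beyond 3 SD from same-plate DMSO control mean in most replicates, usually higher, sometimes lower; inconclusive means repeat tests gave conflicting results; inactive means no significant difference from controls in most replicates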;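 further: slope of initial-normalized fluorescence between seconds 10 and 20 after thallium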
# HEK counter2: parental HEK flux effect, counter-screen 2 | shares compounds with Cl transport mod | HEK293 parental, thallium flux FluoZin-2 fluorescence slope | thallium flux slope at 10 µM | hit rate 33% among 3,700;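 active means thallium flux slope above the same plate's solvent-control mean plus 3 SD in both duplicate wells; inconclusive means duplicate wells that disagreed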;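 further: run without ouabain in cells lacking the KCC2 cotransporter; slope of fluorescence scaled to its starting value between 10 and 20 s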
# * hit, by the source's call; i = inactive; ? = inconclusive; · = not tested or not shown.
SMILES,m-calpain inh,MDM2 E3 inh,Cl transport mod,ROMK primary,Arbovirus anti,PKD1 kinase inh,KCC2 sec1,KCC2 bumet counter,KCC2 sec2,HEK counter1,KCC2 ouabain,HEK counter2
Cc1nc(NC(=O)CN2CCC(O)(c3ccc(F)cc3)CC2)sc1C,-11,·,0.61,·,·,·,·,·,·,·,·,·
C=CCN1C(=O)C2C(C(=O)NC)C3(C)C=CC2(O3)C1C(=O)NCc1ccc(OC)cc1 (stereo unspecified),-55,-4,0.66,0.54,16,-10,·,·,·,·,·,·
Cc1nnc(NC(=O)c2cccc(S(=O)(=O)N3CC(c4ccccc4)CC3=O)c2)s1 (stereo unspecified),-22,-6,-3.2,·,12,-5,·,·,·,·,·,·
CCCn1c(=S)[nH]c2ccccc2c1=O,2,-6,79*,1.7,-3,-2,?,0.12*,0.091*,0.085*,0.1*,0.088*
Fc1ccccc1-n1c(-c2ccc3ccccc3n2)n[nH]c1=S,-27,·,4.5*,-0.033,0,1,0.011,0.022*,?,?,?,0.012
Cc1ccc(S(=O)(=O)N2CCC(C(=O)N[C@@H](C)C(=O)NC3CCCCC3)CC2)cc1,42,-27,-0.88,·,10,-1,·,·,·,·,·,·
Cc1c(NC(=O)CN2C(=O)c3ccccc3S2(=O)=O)c(=O)n(-c2ccccc2)n1C,-15,1,3.4*,1.2,2,0,0.0077,0.0051,0.035,0.0079,0.021,?
Cn1c(=O)c2c(SCC(=O)N3CCC(Cc4ccccc4)CC3)nc(C3CC3)nc2n(C)c1=O,·,·,·,·,-7,·,·,·,·,·,·,·
O=C1C2Sc3[nH]c(=O)sc3C(c3ccccc3)C2C(=O)N1c1ccc(Cl)cc1 (stereo unspecified),-42,-12,-9.8*,·,6,2,0.0066,0.013*,0.024*,0.01*,0.011*,0.011
CCCc1cc(C(=O)Nc2sc(C)c(CC)c2C#N)no1,-16,-4,9.7*,·,10,-13,0.012,0.026*,0.037,0.021*,0.029*,0.013*
CC(Sc1nnc2ccccn12)C(=O)Nc1ccc2c(c1)OCCO2 (stereo unspecified),0,-8,·,-0.58,3,5,0.0065,0.005,0.031,0.008,0.019,0.01
COc1ccc(/C=N\NC(=O)c2cc(O)c(O)c(O)c2)cc1CN1CCN(c2ccc(F)cc2)CC1,-34,-20,0.58,·,-20,9,·,·,·,·,·,·
COC(=O)CSc1cc(SCC(=O)OC)c(C#N)c(SCC(=O)OC)c1,-23,3,-3.2*,·,-5,-5,0.0059,0.0046,0.031,?,0.018,0.0099
Cn1c(CNc2cccc(C(F)(F)F)c2)n[nH]c1=S,-27,0,-4*,-0.76,-5,-1,0.0058,0.0049,0.025*,0.0071,?,0.01
O=C(Nc1nnc(-c2ccc3c(c2)CCCC3)o1)c1c(F)cccc1F,-7,-23,16*,0.84,5,-3,0.017*,0.047*,0.037,0.02*,0.035*,0.013*
Cc1ccccc1OCC1CNC(=O)O1 (stereo unspecified),-9,-5,·,·,-3,-10,·,·,·,·,·,·
Cc1ccc(SC[C@H](CC(C)C)N2CCN(CCc3ccccc3)CCC2=O)cc1,30,-3,-4.4*,·,·,·,0.0079,0.0053,0.032,0.0071,0.017*,0.0097
CCc1cc2c(cc3c(=O)n(CC(=O)NCCCN(CC)CC)nc(CC)n32)s1,-5,-24,1.2,-0.1,7,3,·,·,·,·,·,·
CCOC(=O)C(C(=O)OCC)C(C)(C)/C(C)=N\Nc1ccc([N+](=O)[O-])cc1[N+](=O)[O-],6,-2,-0.28,0.22,9,2,·,·,·,·,·,·
Cc1cccc(N/C(=N\S(=O)(=O)c2ccccc2)C(F)(F)F)c1,5,15,·,·,8,8,0.0053,?,0.029,0.01*,0.02,0.011
Cc1ccc2oc(-c3ccc(C)c(NC(=S)NC(=O)c4cccs4)c3)nc2c1,27,-28,4.6*,·,-30,18,0.011,0.012*,0.034,?,?,0.011
Cc1sc2nc(CN3CCN(c4ccc(O)cc4)CC3)[nH]c(=O)c2c1C,-10,·,0.045,·,·,·,·,·,·,·,·,·
N#Cc1ccsc1NC(=O)c1ccc(Cl)c([N+](=O)[O-])c1,23,-21,-5.3*,·,·,·,0.0074,0.0048,0.022*,0.0069,?,0.0092
O=c1[nH]c(-c2ccccn2)nc2sc(-c3ccccc3)cc12,i,-36,4.4*,-0.03,-24,1,0.0097,0.018*,0.032,0.033*,?,0.015*
Cc1cccc(NC(=S)NNC(=O)c2csc(C)c2)c1,-16,-1,4.5*,0.46,5,0,?,0.019*,0.035,0.017*,?,0.019*
SMILES,m-calpain inh,MDM2 E3 inh,Cl transport mod,ROMK primary,Arbovirus anti,PKD1 kinase inh,KCC2 sec1,KCC2 bumet counter,KCC2 sec2,HEK counter1,KCC2 ouabain,HEK counter2
Cc1nc2ccccc2n1CC(=O)NN,6,-4,0.6,0.73,2,-3,·,·,·,·,·,·
CCN(CC)CCCC(C)NC(=O)c1cccc(S(=O)(=O)N2CCc3ccccc32)c1 (stereo unspecified),6,-2,0.74,-0.94,17,-13,·,·,·,·,·,·
O=C(c1cc2c(F)cccc2s1)N1CCCC1,2,-5,0.42,0.0063,8,-5,·,·,·,·,·,·
O=C(O)/C(=C\c1ccc(-c2ccc(F)cc2)o1)c1ccccc1,-56,-4,-7*,1.6,44*,-5,0.0073,0.008*,0.031,0.0074,0.016*,0.01
CCCc1cc(C(=O)Nc2sc3c(c2C#N)CCC3)no1,-6,-4,6.2*,·,-7,6,0.0078,0.024*,0.029,0.018*,?,0.016*
COc1ccc(CNC(=O)C2CCCN2C)cc1OC (stereo unspecified),10,·,-0.024,·,·,·,·,·,·,·,·,·
COc1ccc(CCN(C)CCCC(C#N)(c2ccc(OC)c(OC)c2)C(C)C)cc1OC (stereo unspecified),·,·,·,·,·,-4,·,·,·,·,·,·
N#CCCn1cc(CNCc2ccccc2)c(-c2cccc([N+](=O)[O-])c2)n1,-10,-14,-0.9,-0.036,-5,-5,·,·,·,·,·,·
CCCn1nnc(NC(=S)NC(=O)c2ccc(-c3ccc(Br)cc3)o2)n1,11,-8,19*,·,·,·,?,0.015*,0.028,0.015*,0.057*,0.011
